Data published in ChEMBL document CHEMBL4819061, “New bioactive 5-arylcarboximidamidopyrazolo[3,4-c]pyridines: Synthesis, cytotoxic activity, mechanistic investigation and structure-activity relationships” (Eur J Med Chem, 2021).
Structures can show the parent of a compound that is named as a salt. Calls of active or inactive are those of the source. The calls are words filed in the database; no cut-off is given here.

What was measured:
[1] = test system: HT-1080; test: Induction of cell cycle arrest in human HT1080 cells assessed as accumulation at G0/G1 phase at 2 uM incubated for 24 hrs by RNase/PI staining based flow cytometric analysis (reference value: 32.86 %); assay type: functional
[2] = test system: HT-1080; test: Induction of cell cycle arrest in human HT1080 cells assessed as accumulation at sub-diploid phase at 2 uM incubated for 24 hrs by RNase/PI staining based flow cytometric analysis (reference value: 5.36 %); assay type: functional
[3] = target: RAC-alpha serine/threonine-protein kinase (Homo sapiens) (UniProt P31749); test: Inhibition of AKT phosphorylation at Ser473 residue in human HT-1080 cells at 20 uM after 15 mins by Western blotting analysis
[4] = test system: PC-3; test: Cytotoxicity against human PC-3 cells assessed as reduction in cell viability incubated for 72 hrs by MTT assay; assay type: functional, cell-based; details: PC-3, 72 h
In short: (§1)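 Cancer lines (MDA-MB-231, HT-1080, PC-3) were grown in DMEM with 10% FBS and penicillin/streptomycin at 37 °C in 5% CO₂. About 5000 cells/well adhered overnight, then serial compound dilutions were added for 72 h, with matching DMSO dilutions (0.5–0.0008% v/v) as controls. MTT (1 mg/ml final, serum-free phenol-red-free DMEM) ran 4 h, was solubilised in 2-propanol, and OD read at 550 nm (ref 690). IC50 is the concentration halving OD versus untreated, mean of three independent experiments.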

[5] = test system: AG1523; test: Cytotoxicity against human AG01523 cells assessed as reduction in cell viability incubated for 72 hrs by MTT assay; assay type: cell-based; details: AG1523, 72 h
[6] = target: MAP kinase p38 (Homo sapiens) (UniProt O15264+Q15759+Q16539+P53778); test: Induction of p38 MAPK phosphorylation in human HT-1080 cells at 20 uM after 15 mins by Western blotting analysis
[7] = test system: HT-1080; test: Induction of cell cycle arrest in human HT1080 cells assessed as accumulation at G2/M phase at 2 uM incubated for 24 hrs by RNase/PI staining based flow cytometric analysis (reference value: 47.55 %); assay type: functional
[8] = test system: HT-1080; test: Induction of apoptosis in human HT-1080 cells assessed as increase in PARP cleavage at 2 uM after 24 hrs by Western blotting analysis
[9] = test system: HT-1080; test: Cytotoxicity against human HT-1080 cells assessed as reduction in cell viability incubated for 72 hrs by MTT assay; assay type: functional, cell-based; details: HT-1080, 72 h; in short: as §1
[10] = test system: MDA-MB-231; test: Cytotoxicity against human MDA-MB-231 cells assessed as reduction in cell viability incubated for 72 hrs by MTT assay; assay type: functional, cell-based; details: MDA-MB-231, 72 h; in short: as §1
[11] = test system: HT-1080; test: Inhibition of ERK phosphorylation in human HT-1080 cells at 20 uM after 15 mins by Western blotting analysis
[12] = test system: HT-1080; test: Induction of cell cycle arrest in human HT1080 cells assessed as accumulation at S phase at 2 uM incubated for 24 hrs by RNase/PI staining based flow cytometric analysis (reference value: 19.59 %); assay type: functional

Chain of RAC-alpha serine/threonine-protein kinase (Homo sapiens) (P31749 whole entry): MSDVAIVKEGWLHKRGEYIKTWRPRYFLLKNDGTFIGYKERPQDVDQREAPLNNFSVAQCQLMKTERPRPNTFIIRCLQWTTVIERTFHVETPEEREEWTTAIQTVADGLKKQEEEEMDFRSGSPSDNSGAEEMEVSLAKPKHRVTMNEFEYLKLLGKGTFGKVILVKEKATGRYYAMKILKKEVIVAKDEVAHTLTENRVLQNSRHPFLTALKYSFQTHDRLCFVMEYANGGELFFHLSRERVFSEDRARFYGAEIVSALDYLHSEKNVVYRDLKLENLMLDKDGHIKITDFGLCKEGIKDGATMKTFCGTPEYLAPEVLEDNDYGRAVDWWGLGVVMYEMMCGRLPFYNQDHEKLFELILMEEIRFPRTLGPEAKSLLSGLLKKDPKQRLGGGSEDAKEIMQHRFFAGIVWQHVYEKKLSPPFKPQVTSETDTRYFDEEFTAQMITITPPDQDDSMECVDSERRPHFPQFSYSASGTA

SMILES | IC50 [4] | IC50 [9] | IC50 [10] | further results
CN1CCN(c2ccc(NC(=N)c3cc4c(-c5ccccc5)n[nH]c4c(NC4CCCCC4)n3)cc2)CC1 | 4.63 µM | 0.65 µM | 1.5 µM | Percentage of cells in G0/G1 phase [1]: 43.78%; Percent of cells in sub-diploid (sub-G1) phase [2]: 13.49%; inhibition ([3]; time 15.0 mins): 100%; IC50 [5]: 12.3 µM; Activity [6]: Active; Activity [7]: 41.85%; Activity [8]: Active; inhibition [11]: Active; Activity [12]: 14.37%
CN1CCN(c2ccc(NC(=N)c3cc4cn[nH]c4cn3)cc2)CC1 | 45.4 µM | 31.3 µM | 47.5 µM | –
Cn1cc2cc(C(=N)Nc3ccccc3)ncc2n1 | – | – | > 50 µM | –
COc1cc(Nc2nc(C(=N)Nc3cccc(C(F)(F)F)c3)cc3c(-c4ccccc4)n[nH]c23)cc(OC)c1OC | 13.9 µM | 6.7 µM | 7.6 µM | –
COc1ccc(Cn2nc(-c3ccccc3)c3cc(C(=N)Nc4cccc(C(F)(F)F)c4)ncc32)cc1 | > 50 µM | 46.7 µM | > 50 µM | –
N=C(Nc1ccccc1)c1cc2cn[nH]c2cn1 | – | – | > 50 µM | –
Cn1nc(-c2ccccc2)c2cc(C(=N)Nc3ccccc3)ncc21 | 17.3 µM | 17.4 µM | 11.1 µM | –
N=C(Nc1cccc(C(F)(F)F)c1)c1cc2c(-c3ccccc3)n[nH]c2c(NC2CCCCC2)n1 | 25 µM | 21.2 µM | 24.6 µM | –
Cn1nc(-c2ccccc2)c2cc(C(=N)Nc3cccc(C(F)(F)F)c3)ncc21 | 20.9 µM | 17.8 µM | 21.4 µM | –
COc1ccc(Cn2nc(-c3ccccc3)c3cc(C(=N)Nc4ccc(N5CCN(C)CC5)cc4)ncc32)cc1 | 3.99 µM | 1.09 µM | 1.76 µM | Percentage of cells in G0/G1 phase [1]: 46.75%; Percent of cells in sub-diploid (sub-G1) phase [2]: 17.77%; inhibition ([3]; time 15.0 mins): 100%; IC50 [5]: 10.2 µM; Activity [7]: 35.98%; Activity [8]: Active; inhibition [11]: Active; Activity [12]: 17.27%
N=C(Nc1ccccc1)c1cc2c(-c3ccccc3)n[nH]c2c(N2CCOCC2)n1 | 6.8 µM | 4.8 µM | 6.8 µM | –
N=C(Nc1ccccc1)c1cc2c(-c3ccccc3)n[nH]c2cn1 | 23 µM | 22 µM | 11 µM | –
N=C(Nc1ccccc1)c1cc2c(-c3ccccc3)n[nH]c2c(NC2CCCCC2)n1 | 1.73 µM | 0.85 µM | 1.71 µM | Percentage of cells in G0/G1 phase [1]: 40.23%; Percent of cells in sub-diploid (sub-G1) phase [2]: 8.27%; IC50 [5]: 4.19 µM; Activity [6]: Active; Activity [7]: 43.29%; Activity [8]: Active; Activity [12]: 16.48%
COc1ccc(Cn2ncc3cc(C(=N)Nc4cccc(C(F)(F)F)c4)ncc32)cc1 | 27.6 µM | 24.9 µM | 29.8 µM | –
COc1cc(Nc2nc(C(=N)Nc3ccccc3)cc3c(-c4ccccc4)n[nH]c23)cc(OC)c1OC | 5.8 µM | 3.9 µM | 4.5 µM | –
CN1CCN(c2ccc(NC(=N)c3cc4cn(C)nc4cn3)cc2)CC1 | 24.8 µM | 21 µM | 20.5 µM | –
COc1ccc(Cn2nc(-c3ccccc3)c3cc(C(=N)Nc4ccccc4)nc(Nc4cc(OC)c(OC)c(OC)c4)c32)cc1 | > 50 µM | 11.1 µM | 42.1 µM | –
Cn1ncc2cc(C(=N)Nc3ccccc3)ncc21 | – | – | > 50 µM | –
COc1ccc(Cn2nc(-c3ccccc3)c3cc(C(=N)Nc4ccc(N5CCN(C)CC5)cc4)nc(NC4CCCCC4)c32)cc1 | 3.54 µM | 0.64 µM | 1.29 µM | Percentage of cells in G0/G1 phase [1]: 38.53%; Percent of cells in sub-diploid (sub-G1) phase [2]: 14.34%; IC50 [5]: 3.33 µM; Activity [7]: 48.57%; Activity [8]: Active; inhibition [11]: Active; Activity [12]: 12.9%
COc1ccc(Cn2nc(-c3ccccc3)c3cc(C(=N)Nc4ccccc4)ncc32)cc1 | 6.3 µM | 4.7 µM | 5.4 µM | –
Cn1cc2cc(C(=N)Nc3cccc(C(F)(F)F)c3)ncc2n1 | – | – | > 50 µM | –

SMILES | IC50 [4] | IC50 [9] | IC50 [10] | further results
N=C(Nc1cccc(C(F)(F)F)c1)c1cc2cn[nH]c2cn1 | > 50 µM | 36.5 µM | > 50 µM | –
COc1ccc(Cn2nc(-c3ccccc3)c3cc(C(=N)Nc4cccc(C(F)(F)F)c4)nc(Nc4cc(OC)c(OC)c(OC)c4)c32)cc1 | – | – | > 50 µM | –
N=C(Nc1cccc(C(F)(F)F)c1)c1cc2c(-c3ccccc3)n[nH]c2c(N2CCOCC2)n1 | 17.3 µM | 6.8 µM | 13.3 µM | –
COc1ccc(Cn2nc(-c3ccccc3)c3cc(C(=N)Nc4cccc(C(F)(F)F)c4)nc(N4CCOCC4)c32)cc1 | – | – | > 50 µM | –
COc1ccc(Cn2nc(-c3ccccc3)c3cc(C(=N)Nc4ccccc4)nc(NC4CCCCC4)c32)cc1 | 1.1 µM | 3.4 µM | 3.4 µM | inhibition ([3]; time 15.0 min): inactive; IC50 [5]: 26.8 µM
COc1ccc(Cn2ncc3cc(C(=N)Nc4ccccc4)ncc32)cc1 | 36 µM | 25.7 µM | 34.7 µM | –
COc1ccc(Cn2nc(-c3ccccc3)c3cc(C(=N)Nc4ccc(N5CCN(C)CC5)cc4)nc(N4CCOCC4)c32)cc1 | 4.58 µM | 0.7 µM | 1.13 µM | Percentage of cells in G0/G1 phase [1]: 34.31%; Percent of cells in sub-diploid (sub-G1) phase [2]: 21.09%; inhibition ([3]; time 15.0 mins): 100%; IC50 [5]: 2.19 µM; Activity [7]: 31.48%; Activity [8]: Active; inhibition [11]: Active; Activity [12]: 34.21%
N=C(Nc1cccc(C(F)(F)F)c1)c1cc2c(-c3ccccc3)n[nH]c2cn1 | 19.9 µM | 24.6 µM | 22.3 µM | –
COc1ccc(Cn2cc3cc(C(=N)Nc4cccc(C(F)(F)F)c4)ncc3n2)cc1 | 12.8 µM | 13 µM | 15.5 µM | –
COc1cc(Nc2nc(C(=N)Nc3ccc(N4CCN(C)CC4)cc3)cc3c(-c4ccccc4)n[nH]c23)cc(OC)c1OC | 4.3 µM | 3.4 µM | 4.6 µM | –
CN1CCN(c2ccc(NC(=N)c3cc4cnn(C)c4cn3)cc2)CC1 | 32.3 µM | 24 µM | 30.2 µM | –
COc1ccc(Cn2cc3cc(C(=N)Nc4ccc(N5CCN(C)CC5)cc4)ncc3n2)cc1 | 9.9 µM | 3.2 µM | 8 µM | –
COc1cccc2c1C(=O)c1c(O)c3c(c(O)c1C2=O)C[C@@](O)(C(=O)CO)C[C@@H]3O[C@H]1C[C@H](N)[C@H](O)[C@H](C)O1 [DOXORUBICIN HYDROCHLORIDE] | 0.38 µM | 0.008 µM | 0.19 µM | IC50 [5]: 0.4 µM
CN1CCN(c2ccc(NC(=N)c3cc4c(-c5ccccc5)nn(C)c4cn3)cc2)CC1 | 5.9 µM | 1.4 µM | 4.9 µM | IC50 [5]: 10.4 µM
CN1CCN(c2ccc(NC(=N)c3cc4c(-c5ccccc5)n[nH]c4cn3)cc2)CC1 | 17.1 µM | 11.4 µM | 15.9 µM | –
CN1CCN(c2ccc(NC(=N)c3cc4c(-c5ccccc5)n[nH]c4c(N4CCOCC4)n3)cc2)CC1 | 8.3 µM | 5.6 µM | 3.9 µM | –
COc1ccc(Cn2ncc3cc(C(=N)Nc4ccc(N5CCN(C)CC5)cc4)ncc32)cc1 | 6.1 µM | 5.3 µM | 5.7 µM | –
Cn1ncc2cc(C(=N)Nc3cccc(C(F)(F)F)c3)ncc21 | > 50 µM | 33.8 µM | > 50 µM | –
COc1ccc(Cn2cc3cc(C(=N)Nc4ccccc4)ncc3n2)cc1 | 2.04 µM | 1.13 µM | 1.52 µM | Percentage of cells in G0/G1 phase [1]: 56.57%; Percent of cells in sub-diploid (sub-G1) phase [2]: 24.06%; IC50 [5]: 32.4 µM; Activity [7]: 36.07%; Activity [8]: Active; inhibition [11]: inactive; Activity [12]: 7.35%
COc1ccc(Cn2nc(-c3ccccc3)c3cc(C(=N)Nc4cccc(C(F)(F)F)c4)nc(NC4CCCCC4)c32)cc1 | – | – | > 50 µM | –
COc1ccc(Cn2nc(-c3ccccc3)c3cc(C(=N)Nc4ccccc4)nc(N4CCOCC4)c32)cc1 | 16.4 µM | 6.2 µM | 21.2 µM | –
